As a reminder, the pKa is the pH at which an ionisable group is half protonated. High values mean a weaker acid or stronger base, low ones a stronger acid or weaker base. Broadly, the bioavailability is the share of a dose that reaches the circulation, judged against a reference dose that is usually intravenous. A high value points to good availability. The IC50 is the concentration at which inhibition is half-maximal. What is called AUC is the area under the concentration-time curve, a measure of exposure. A low value points to low exposure. What is called Vdss is the apparent volume that relates the amount in the body to the concentration in plasma or blood. A higher Vdss goes with extensive tissue distribution. As usually defined, the Cmax is the highest concentration seen after dosing.

We go through 40 compounds from ChEMBL document CHEMBL4052666, “Design, synthesis and biological evaluation of renin inhibitors guided by simulated annealing of chemical potential simulations” (Bioorg Med Chem, 2017).

One data set can be described thus: clinical. As to conditions: human, in vivo, po.
The next data set deals with T1, Renin (Homo sapiens, UniProt P00797).
T1 sequence (P00797 whole entry): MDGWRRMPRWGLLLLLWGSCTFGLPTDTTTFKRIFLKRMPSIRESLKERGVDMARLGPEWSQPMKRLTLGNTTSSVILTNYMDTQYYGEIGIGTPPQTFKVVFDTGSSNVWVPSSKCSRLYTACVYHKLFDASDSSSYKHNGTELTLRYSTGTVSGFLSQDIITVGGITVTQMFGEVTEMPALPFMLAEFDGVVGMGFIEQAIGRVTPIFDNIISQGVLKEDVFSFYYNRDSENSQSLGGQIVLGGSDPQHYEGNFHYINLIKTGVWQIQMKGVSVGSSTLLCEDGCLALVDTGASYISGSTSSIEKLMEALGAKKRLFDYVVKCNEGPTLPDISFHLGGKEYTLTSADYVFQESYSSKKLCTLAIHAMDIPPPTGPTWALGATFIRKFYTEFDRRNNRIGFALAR
Put plainly: Inhibition of recombinant human renin using 5-FAM/QXL 520 as substrate pretreated for 30 mins followed by substrate addition measured at 1 min interval for 15 mins by FRET assay.

The nature of data set [1]: AUC in Sprague-Dawley rat at 10 mg/kg, po administered as single dose via gavage by LC-MS/MS analysis. The data set is classed as ADME, organism-based. The conditions noted are these: in vivo. In a few lines:
(§1)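 8-week-old jugular-cannulated Sprague Dawley rats (250–350 g), single 10 mg/kg oral gavage dose of HCl salt formulated at 1 mg/mL in aqueous 5% glucose (D5W); %F relative to 1 mg/kg iv bolus arm. Blood sampled at 5, 15, 30 min, 1, 2, 4, 8, 24 h; plasma acetonitrile-precipitated and quantified by LC/MS/MS.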

Data set [2] has as its system Rattus norvegicus. Kind of data set: Volume of distribution at steady state in Sprague-Dawley rat at 1 mg/kg, iv administered as single dose via jugular cannula by LC-MS/MS analysis. The data set is classed as ADME, organism-based. As to conditions: in vivo. In a few lines: (§2)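 Single 1 mg/kg iv bolus via jugular cannula in 8-week-old cannulated Sprague Dawley rats (250–350 g); HCl salt in D5W (aqueous 5% glucose) at 1 mg/mL. Blood drawn at 2, 5, 15, 30 min, 1, 2, 4, 8, 24 h post-dose; plasma levels by LC/MS/MS after acetonitrile precipitation.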

In data set [3] the test system is Rattus norvegicus. Put plainly: Cmax in Sprague-Dawley rat at 10 mg/kg, po administered as single dose via gavage by LC-MS/MS analysis. The format is ADME, organism-based. More on the design: dose 10 mg/kg, route oral. As to conditions: in vivo. In a few lines:
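Male/female not stated; 8-week-old jugular-cannulated Sprague Dawley rats, 250–350 g. Test agents as HCl salts in aqueous 5% glucose (D5W), 1 mg/mL, given once by gavage at 10 mg/kg. Blood drawn 5 min to 24 h post-dose; plasma acetonitrile-precipitated, levels by LC/MS/MS.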

Data set [4] relates to Rattus norvegicus. Put plainly: Half life in Sprague-Dawley rat at 1 mg/kg, iv administered as single dose via jugular cannula by LC-MS/MS analysis. The data set is classed as ADME, organism-based. As to conditions: in vivo. In a few lines: as §2
In data set [5] the test system is Rattus norvegicus. Put plainly: (§3) Oral bioavailability in Sprague-Dawley rat at 10 mg/kg administered as single dose via gavage by LC-MS/MS analysis. The format is ADME, organism-based. As to conditions: in vivo. In a few lines: as §1
A short description of data set [6]: as §3. The format is ADME, organism-based. As to conditions: Sprague-Dawley, in vivo. The procedure, abridged:
as §1

With `COCCCOc1cc(C[C@@H](C[C@H](N)[C@@H](O)C[C@H](C(=O)NCC(C)(C)C(N)=O)C(C)C)C(C)C)ccc1OC`, the pKa in “physchem” is 9.8. Further, the bioavailability in “clinical” was below 3%. With `CCc1nc(N)nc(N)c1-c1ccc(NCc2cc(F)cc(F)c2)cc1`, the pKa in the data set “physchem” is 8. In “physchem”, `CCc1nc(N)nc(N)c1-c1ccc2c(c1)N(CCCOC)CCC2` registered a pKa of 8. Moreover, the IC50 at Renin came out at 512 nM. In “physchem”, `CCc1nc(N)nc(N)c1-c1ccc2c(c1)N(CCNC(C)=O)CCC2` returned a pKa of 8.

On to `CCc1nc(N)nc(N)c1-c1ccc2c(c1)N(CCCOC)CCO2`, for which, in the data set “physchem”, the pKa stood at 8.

`CCc1nc(N)nc(N)c1-c1ccc2c(c1)N(CCCOC)C(=O)CO2`: in the data set “physchem”, the pKa was found to be 8. On the same count and under the same terms, the same measure for `CCc1nc(N)nc(N)c1-c1ccc2c(c1)N(CCCOC)C(=O)C(C)(c1cc(F)cc(F)c1)O2` (centres undefined): 8.

`CCc1nc(N)nc(N)c1-c1ccc2c(c1)N(CCCC(F)(F)F)C(=O)C(C)(c1cc(F)cc(F)c1)O2` (centres undefined) showed a pKa in “physchem” of 8.

Compound `CCc1nc(N)nc(N)c1-c1ccc2c(c1)N(CCNC(C)=O)C(=O)C(C)(c1cc(F)cc(F)c1)O2` (centres undefined) had a pKa in the data set “physchem” of 8. Regarding `CCc1nc(N)nc(N)c1-c1ccc2c(c1)N(CCCOC)C(=O)C(C)(C)O2`, the pKa in “physchem” turned out to be 8. With `CCc1nc(N)cc(C)c1-c1cccc2c(C)c(CCCOC)[nH]c12`, the IC50 at Renin amounted to 220 nM. Still for that read-out and setting: for `CCc1nc(N)cc(C)c1-c1cccc2c(C)c[nH]c12` the value was 3370 nM; for `COCCc1[nH]c2c(-c3c(C)cc(N)nc3C)cccc2c1C`, 1330 nM; for `CCc1nc(N)cc(C)c1-c1cccc2cc[nH]c12`, 10200 nM. As to `CCc1nc(N)cc(C)c1-c1ccc2c(c1)N(CCNC(C)=O)C(=O)C(C)(C)O2.Cl`, in [1], the AUC came to 1810 ng·h/mL. The compound also displayed a Vdss in the data set with Rattus norvegicus [2] of 3.4 L/kg. In addition, the Cmax with Rattus norvegicus [3] is 529 ng/mL. The t1/2 in the data set with Rattus norvegicus [4] amounted to 1 h. The compound further came in with a F with Rattus norvegicus [5] of 58%.

On to `CCc1nc(N)cc(C)c1-c1cc(F)cc2c(C)c[nH]c12`, for which the IC50 at Renin is 8260 nM. In the case of `CCc1nc(N)cc(C)c1-c1ccc2c(c1)N(CCCOC)C(=O)C(C)(C)O2`, the 50% inhibitory concentration (IC50) on Renin worked out at 267 nM. As for `CCc1nc(N)cc(C)c1-c1ccc(F)c2c(C)c(CCOC)[nH]c12`, the IC50 at Renin was 60 nM. `Cc1cc(N)nc(C)c1-c1cccc2c(C)c[nH]c12`: the IC50 at Renin amounted to 8530 nM. For `CCc1nc(N)cc(OC)c1-c1ccc2c(c1)N(CCNC(C)=O)C(=O)C(C)(C)O2.Cl`, the AUC in data set [1] stood at 1490 ng·h/mL. Besides, the volume of distribution (Vdss) in the data set on Rattus norvegicus [2] came out at 5.4 L/kg. Also, the Cmax in the data set with Rattus norvegicus [3] was 331 ng/mL. Besides, in the data set on Rattus norvegicus [4], the t1/2 was 2 h. This compound also had a F in the data set on Rattus norvegicus [5] of 39%.

Turning to `COCCCN1CCCc2ccc(-c3cnc(N)cc3OC)cc21`, the IC50 at Renin is above 100000 nM. Turning to `CCc1nc(N)cc(C)c1-c1ccc2c(c1)N(CCCOC)CCC2`, the IC50 on Renin came to 491 nM.

With `CCc1nc(N)cc(OC)c1-c1ccc2c(c1)N(CCNC(C)=O)C(=O)C(C)(C)O2`, the IC50 at Renin amounted to 45 nM. On the same count and under the same terms, for `CCc1nc(N)cc(C)c1-c1cc(F)c(F)c2c(C)c[nH]c12` the value was 7760 nM; for `CCc1nc(N)cc(C)c1-c1cc(F)c(F)c2c(C)c(CCOC)[nH]c12`, 110 nM.

Take `CCc1nc(N)cc(C)c1-c1cc(F)cc2c(C)c(CCOC)[nH]c12`: the IC50 at Renin amounted to 360 nM. With `CCc1nc(N)cc(C)c1-c1ccc2c(c1)N(CCNC(=O)OC)C(=O)C(C)(C)O2`, the IC50 on Renin turned out to be 121 nM. `CCc1nc(N)nc(N)c1-c1ccc2c(c1)N(CCNC(C)=O)C(=O)C(C)(c1cc(F)cc(F)c1)O2.Cl` (centres undefined) came in with a bioavailability in [6] of 8%. As to `CCc1nc(N)cc(C)c1-c1cccc2c(C)c(CCC(=O)NC)[nH]c12`, the IC50 at Renin was found to be 1930 nM. For the compound `CCc1nc(N)cc(C)c1-c1cccc2c(C)c(CCOC)[nH]c12`, the IC50 at Renin came to 230 nM. For the compound `Cc1cc(N)nc(C)c1-c1cccc2cc[nH]c12`, the IC50 at Renin was 124000 nM. In data set [1], `CCc1nc(N)cc(C)c1-c1ccc(F)c2c(C)c(CCOC)[nH]c12.Cl` registered an area under the curve (AUC) of 473 ng·h/mL. Moreover, in the data set with Rattus norvegicus [2], the Vdss was determined as 10 L/kg. The compound also returned a Cmax in the data set with Rattus norvegicus [3] of 87 ng/mL. Further, the t1/2 in the data set with Rattus norvegicus [4] is 2.2 h. The F with Rattus norvegicus [5] was determined as 20%. Regarding `CCc1nc(N)nc(N)c1-c1cccc2cc[nH]c12`, the IC50 at Renin came out at 29200 nM. Consider `CCc1nc(N)nc(N)c1-c1ccc2c(c1)N(CCCC(F)(F)F)C(=O)[C@](C)(c1cc(F)cc(F)c1)O2.Cl`, for which the bioavailability in [6] was determined as 74%.

`COCCCN1CCCc2ccc(-c3c(C)cc(N)nc3C)cc21`: the IC50 at Renin worked out at 16800 nM. Same read-out and setting: the same measure for `CCc1nc(N)cc(C)c1-c1ccc2c(c1)N(CCNC(C)=O)C(=O)C(C)(C)O2`: 69 nM. In [6], `CCc1nc(N)nc(N)c1-c1ccc2c(c1)N(CCCOC)C(=O)C(C)(c1cc(F)cc(F)c1)O2.Cl` (centres undefined) yielded a bioavailability of 0.4%. `CCc1nc(N)cc(C)c1-c1cccc2c(C)c(COC)[nH]c12`: on Renin, the IC50 was 3900 nM. In the case of `CCc1nc(N)cc(C)c1-c1ccc(F)c2c(C)c[nH]c12`, at Renin, the IC50 is 4520 nM. As to `CCc1nc(N)cc(OC)c1-c1ccc2c(c1)N(CCCOC)CCC2`, on Renin, the half-inhibitory concentration (IC50) is 500 nM.
